{"source": "paper PMC9851027", "about": "(ACS Omega, 2023)", "key": {"human NMUR2 [1]": {"biological_target": "T1, human NMUR2 (Homo sapiens, UniProt Q9GZQ4)", "T1 sequence (Q9GZQ4 whole entry)": "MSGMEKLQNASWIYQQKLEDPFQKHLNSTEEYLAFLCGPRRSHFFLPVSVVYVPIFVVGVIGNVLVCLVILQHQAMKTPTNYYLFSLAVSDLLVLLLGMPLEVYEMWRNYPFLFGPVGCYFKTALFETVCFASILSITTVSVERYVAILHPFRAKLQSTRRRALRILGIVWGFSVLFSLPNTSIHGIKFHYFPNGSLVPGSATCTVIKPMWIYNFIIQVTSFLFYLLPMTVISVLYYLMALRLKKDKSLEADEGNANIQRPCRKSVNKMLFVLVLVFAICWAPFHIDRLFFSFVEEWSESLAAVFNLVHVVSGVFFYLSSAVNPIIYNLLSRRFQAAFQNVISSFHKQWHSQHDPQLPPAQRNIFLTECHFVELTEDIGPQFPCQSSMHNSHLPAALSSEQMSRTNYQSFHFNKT", "test": "Functional in vitro FLIPR calcium mobilization assay", "format": "cell-based", "conditions": "SD", "summary_of_the_method": "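Recombinant Chem-1 cells overexpressing full-length human NMUR2, grown in DMEM/10% FBS with selection, seeded at 5×10^5 cells/mL 16 h before assay. Loaded with Calcium 6 dye plus 2 mM probenecid for 60 min at 37 °C. Fractions given as 12-point 1:3 dilutions in HBSS/20 mM Hepes/0.1% BSA, final 1.1 μM–[…]. Read by FLIPR at 0.5 Hz as peak minus baseline fluorescence; Hill fit, mean ± standard deviation of two experiments.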"}, "human NMUR2 [2]": {"biological_target": "T1, human NMUR2", "test": "Competitive radioligand binding assay with [^125I]NMU-8"}}, "note": "Peptide text beside a SMILES is read from it. * marks the point of attachment. Propionyl = CCC(=O)*"}
{"smiles": "CCC(=O)N[C@H](C(=O)N[C@@H](CC(C)C)C(=O)N[C@@H](CCC(N)=O)C(=O)N[C@@H](CCCNC(=N)N)C(=O)NCC(=O)N[C@@H](CO)C(=O)NCC(=O)N[C@H](C(=O)N[C@@H](C)C(=O)N[C@@H](C)C(=O)N[C@H](C(=O)N[C@@H](CC(=O)O)C(=O)N[C@@H](Cc1ccccc1)C(=O)N[C@H](C(=O)N[C@@H](CCCCN)C(=O)N[C@@H](CCCCN)C(=O)N[C@@H](CC(=O)O)C(=O)N[C@@H](Cc1c[nH]cn1)C(=O)N[C@H](C(=O)N[C@@H](C)C(=O)N[C@H](C(=O)N[C@@H](Cc1c[nH]c2ccccc12)C(=O)NCC(=O)N[C@@H](CCCNC(=N)N)C(=O)N1CCC[C@H]1C(=O)N[C@@H](Cc1ccccc1)C(=O)N[C@@H](Cc1ccccc1)C(=O)N[C@@H](CC(C)C)C(=O)N[C@@H](Cc1ccccc1)C(=O)N[C@@H](CCCNC(=N)N)C(=O)N1CCC[C@H]1C(=O)N[C@@H](CCCNC(=N)N)C(=O)N[C@@H](CC(N)=O)C(N)=O)[C@@H](C)O)[C@@H](C)O)[C@@H](C)O)C(C)C)[C@@H](C)O)[C@@H](C)CC", "note": "[fraction c] (Propionyl-ILQRGSGTAAVDFTKKDHTATWGRPFFLFRPRN-NH2)", "values": [{"measurement": "EC50", "setting": "human NMUR2 [1]", "value": 1.02, "unit": "nM"}, {"measurement": "IC50", "setting": "human NMUR2 [2]", "value": 2.19, "unit": "nM"}]}
